Measurements as given in ChEMBL document CHEMBL5325455, “Daphnanes diterpenes from the latex of Hura crepitans L. and their PKCζ-dependent anti-proliferative activity on colorectal cancer cells” (Bioorg Med Chem, 2023).
pIC50: −log10 of the molar value. Active and inactive are the calls of the source. The rule behind the calls is not given here.

Legend:
Caco-2 [1] = test: Induction of morphological changes in human Caco-2 cells assessed as densification of cytoskeleton at 1 ug/ml incubated for 48 hrs by Hoechst 3342 and phalloidin staining based confocal microscopic analysis; assay type: functional, cell-based; settings: dose 1.0 µg/ml
In short: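 Caco-2 cells (40 000/well) were exposed for 48 h, then fixed in 3.7% PFA and permeabilised with Triton X100/BSA. Actin was stained with phalloidin and nuclei with Hoechst 3342, and cells were viewed by confocal microscopy.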

Caco-2 [2] = test: Induction of morphological changes in human Caco-2 cells assessed as effect on cellular aggregation at 1 ug/ml preincubated for 30 mins with CRT0066854 hydrochloride followed by compound addition and measured after 48 hrs by Hoechst 3342 and phalloidin staining based confocal microscopic analysis; assay type: functional, cell-based; settings: dose 1.0 µg/ml
In short: (§1)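 CRT0066854 hydrochloride (2.5 µM) was added to Caco-2 cells 30 min before compound at 1 µg/mL. After 48 h, nuclei and actin cytoskeleton were labelled and confocal views taken with a 20X objective; duplicates from one experiment.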

Caco-2 [3] = test: Upregulation of phosphorylated MEK at Ser217/221 level in human Caco-2 cells at 1 ug/ml preincubated for 30 mins with CRT0066854 hydrochloride followed by compound addition and measured after 48 hrs by Western blot analysis; assay type: functional, cell-based; settings: dose 1.0 µg/ml
In short: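 Caco-2 cells (0.25 × 10^6/well) were treated at 1 µg/mL for 48 h, with or without 30 min pretreatment with 2.5 µM CRT0066854. Lysates (30 µg protein) were blotted for pSer217/221-MEK and total MEK, with actin as loading control. Detection was by ECL; n=2, t-test versus DMSO.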

[4] = system: Colorectal epithelial cell; test: Cytostatic activity against human Colorectal epithelial cells isolated from patient with fistulized sigmoiditis cultured as organoids at 1 ug/ml incubated for 48 hrs by CellTiter-Glo luminescence assay; assay type: functional, cell-based; settings: dose 1.0 µg/ml
In short: (§2)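 Primary colonic epithelial cells (3 control and 2 CRC patients) were expanded as organoids or spheroids in Matrigel with EGF/noggin/Wnt3a/R-spondin medium. Single cells were seeded at 2500/well and allowed 48 h to form colonoids, then exposed for 48 h at 0.01, 0.1 or 1 µg/mL, with 5FdU at 1 µg/mL as positive control. Viability was read by CellTiter-Glo luminescence versus DMSO or medium control.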

[5] = Cytostatic activity against human Colorectal epithelial cells isolated from patient with well-differentiated colonic adenocarcinoma and undergone nine courses of chemotherapy cultured as organoids assessed as inhibition of cell growth at 0.1 ug/ml incubated for 48 hrs by CellTiter-Glo luminescence assay relative to control; assay type: functional; in short: as §2
Caco-2 [6] = test: Induction of morphological changes in human Caco-2 cells assessed as cellular aggregation at 1 ug/ml preincubated for 15 mins with PKCalpha inhibitor, Go6976 followed by compound addition and measured after 48 hrs by immunostaining based confocal microscopic analysis; assay type: functional, cell-based; settings: dose 1.0 µg/ml
In short: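 Caco-2 cells were given 0.2 µM Gö6976 for 15 min before compound at 1 µg/mL for 48 h. PKCα was immunostained, nuclei and cytoskeleton were labelled, and cells were imaged by confocal microscopy (20X objective) in duplicate from one experiment.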

Caco-2 [7] = test: Cytostatic activity against human Caco-2 cells assessed as inhibition of cell growth at 0.5 ug/ml incubated for 48 hrs by MTS assay relative to control; assay type: functional
In short: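 Caco-2 cells were seeded at 40 000/well 48 h before dosing. Compound was diluted from a 10 mg/mL DMSO stock into medium (0.125, 0.5 or 1 µg/mL final; DMSO ≤0.01%) and added in triplicate for 48 h. Viability was read by MTS absorbance at 490 nm and expressed relative to the DMSO control.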

Caco-2 [8] = test: Induction of morphological changes in human Caco-2 cells assessed as reorganization of epithelial tissue architecture by measuring effect on actin density at 1 ug/ml preincubated for 30 mins with CRT0066854 hydrochloride followed by compound addition and measured after 48 hrs by Hoechst 3342 and phalloidin staining based confocal microscopic analysis; assay type: functional, cell-based; settings: dose 1.0 µg/ml; in short: as §1
[9] = target: T1, Protein kinase C zeta type (Homo sapiens) (UniProt Q05513); test: Activation of PKCzeta in human Caco-2 cells assessed as increase in phosphorylation at Thr410 residue at 1 ug/ml measured after 48 hrs by Western blot analysis; assay type: cell-based; settings: filed as activator, dose 1.0 µg/ml
T1 sequence (whole entry): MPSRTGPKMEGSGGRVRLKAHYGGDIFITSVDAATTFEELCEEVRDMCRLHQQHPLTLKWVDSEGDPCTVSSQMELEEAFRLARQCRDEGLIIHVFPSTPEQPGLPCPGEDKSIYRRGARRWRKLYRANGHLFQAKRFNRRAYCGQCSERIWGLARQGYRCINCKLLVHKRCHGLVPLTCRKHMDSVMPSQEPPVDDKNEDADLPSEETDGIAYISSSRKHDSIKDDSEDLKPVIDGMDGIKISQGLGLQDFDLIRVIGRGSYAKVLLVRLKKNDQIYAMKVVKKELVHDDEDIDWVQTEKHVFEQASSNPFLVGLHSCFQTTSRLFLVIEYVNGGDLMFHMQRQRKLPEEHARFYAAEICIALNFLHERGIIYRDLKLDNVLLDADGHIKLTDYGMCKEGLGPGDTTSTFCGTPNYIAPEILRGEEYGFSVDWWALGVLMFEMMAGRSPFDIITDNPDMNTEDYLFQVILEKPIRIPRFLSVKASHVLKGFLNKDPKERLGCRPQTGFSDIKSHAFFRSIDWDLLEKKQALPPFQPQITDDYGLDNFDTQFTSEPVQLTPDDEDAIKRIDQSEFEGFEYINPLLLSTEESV
In short: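 Caco-2 cells (0.25 × 10^6/well) were pretreated or not with 2.5 µM CRT0066854 for 30 min, then treated at 1 µg/mL for 48 h. Lysis buffer was pH 7.4 Tris/NaCl/0.1% Triton/EDTA with protease and phosphatase inhibitors. 30 µg protein was run on 4–15% SDS-PAGE, blotted and probed overnight at 4°C for pThr410-PKCζ and total PKCζ, with HRP/ECL detection.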

[10] = target: T1, Protein kinase C zeta type (Homo sapiens); test: Activation of PKCzeta in human Caco-2 cells assessed as increase in colocalization of PKCzeta and actin in dense cell aggregates at 1 ug/ml measured after 48 hrs by immunostaining analysis; assay type: cell-based; settings: filed as activator, dose 1.0 µg/ml
In short: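 Caco-2 cells were seeded at 40 000/well and treated for 48 h as in the viability assay. They were fixed in 3.7% PFA for 20 min and permeabilised in HBSS/0.5% Triton X100/1% BSA. Anti-PKCζ (1/50) or anti-PKCα (1/200) was applied overnight at 4°C, then Alexa 488 secondary for 45 min. Phalloidin and Hoechst counterstained the cells before confocal imaging; PKCα signal was quantified by immunofluorescence.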

SARS-CoV-2 = test: Antiviral activity against SARS-CoV-2 assessed as reduction in progeny production measured 24 hrs post infection by PFU assay; assay type: functional, organism-based; settings: Severe acute respiratory syndrome coronavirus 2, 24 h
[11] = target: Protein kinase C delta type (Homo sapiens) (UniProt Q05655); test: (§3) Inhibition of PKCdelta in human Caco-2 cells assessed as ratio of phosphorylated PKCdelta at Ser664 residue to total PKCdelta level at 1 ug/ml incubated for 48 hrs by Western blot analysis (reference value: 0.77); assay type: cell-based; settings: dose 1.0 µg/ml
[12] = target: Protein kinase C delta type (Homo sapiens) (UniProt Q05655); test: as §3, with “preincubated” for “incubated”, “for 15 mins with PKCalpha inhibitor, Go6976 followed by compound addition and measured after” for “for”, “0.94)” for “0.77)”; assay type: cell-based; settings: dose 1.0 µg/ml
In short: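 Caco-2 cells were given 0.2 µM Gö6976 for 15 min, then compound at 1 µg/mL for 48 h. Lysates (30 µg protein) were blotted for pSer664-PKCδ and total PKCδ with actin loading control, and the pSer664/total PKCδ ratio was quantified. Data are from one experiment.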

Protein kinase C delta type (Homo sapiens), sequence (Q05655 whole entry, looked up): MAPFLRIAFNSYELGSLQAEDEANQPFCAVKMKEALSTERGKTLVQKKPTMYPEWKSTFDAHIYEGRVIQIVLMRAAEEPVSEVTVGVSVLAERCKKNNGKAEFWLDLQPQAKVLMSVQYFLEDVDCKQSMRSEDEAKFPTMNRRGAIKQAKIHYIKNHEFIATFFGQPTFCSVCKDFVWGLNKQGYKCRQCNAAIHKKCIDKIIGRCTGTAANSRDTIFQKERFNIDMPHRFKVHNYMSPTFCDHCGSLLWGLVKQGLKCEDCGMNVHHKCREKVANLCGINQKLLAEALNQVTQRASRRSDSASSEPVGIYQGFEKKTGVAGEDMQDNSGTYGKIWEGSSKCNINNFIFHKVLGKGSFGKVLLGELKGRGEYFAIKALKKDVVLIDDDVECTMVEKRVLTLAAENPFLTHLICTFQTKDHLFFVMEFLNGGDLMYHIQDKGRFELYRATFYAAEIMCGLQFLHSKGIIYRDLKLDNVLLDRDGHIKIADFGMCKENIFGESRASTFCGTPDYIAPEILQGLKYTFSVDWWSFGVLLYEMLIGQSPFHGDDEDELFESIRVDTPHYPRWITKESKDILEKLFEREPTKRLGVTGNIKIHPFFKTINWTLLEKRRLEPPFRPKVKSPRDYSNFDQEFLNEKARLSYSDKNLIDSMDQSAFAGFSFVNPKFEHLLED

SMILES	Activity (Caco-2 [1])	Activity (Caco-2 [2])	Activity (Caco-2 [3])	Activity [4]	inhibition at 0.1 µg/mL [5] [%]	Activity (Caco-2 [6])	inhibition at 0.5 µg/mL (Caco-2 [7]) [%]	Activity (Caco-2 [8])	Activity [9]	Activity [10]	pIC50 (SARS-CoV-2)	Ratio [11]	Ratio [12]
C=C(C)[C@]12C[C@@H](C)[C@@]34O[C@](/C=C/[C@@H]5O[C@H]5CCCCCCCCC)(O[C@@H]1[C@@H]3[C@@H]1O[C@]1(CO)[C@@H](O)[C@]1(O)C(=O)C(C)=C[C@H]14)O2	Active	inactive	Active	Active	40	Active							
C=C(C)[C@]12C[C@@H](C)[C@@]34O[C@](/C=C/C=C/CCCCCCCCC)(O[C@@H]1[C@@H]3[C@@H]1O[C@]1(CO)[C@@H](O)[C@]1(O)C(=O)C(C)=C[C@H]14)O2	Active		Active	Active	40	Active	20	inactive	Active	Active	4.19	0.73	0.68
